This is an account of results in ChEMBL document CHEMBL1667739, “Pitiprolamide, a proline-rich dolastatin 16 analogue from the marine cyanobacterium Lyngbya majuscula from Guam” (J Nat Prod, 2011).

Holding throughout (format): functional
Common to all, as to settings: ATCC 25177, 288 h, read-out: DIZ

In test [1] the test system is Mycobacterium tuberculosis. The experiment in a line: Antimycobacterial activity against Mycobacterium tuberculosis ATCC 25177 at 10 ug after 12 days by disc diffusion assay. A digest of the protocol: (§1)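 Compound dissolved in EtOH and loaded onto sterile filter-paper discs. Dried discs were placed on an inoculated agar plate and incubated 12 days at 37 °C. The diameter of the inhibition zone was then measured.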
A general note: A growth-free zone around the sample is the usual read-out of agar diffusion tests.

Test [2] relates to Mycobacterium tuberculosis. Description: Antimycobacterial activity against Mycobacterium tuberculosis ATCC 25177 at 1 ug after 12 days by disc diffusion assay. Put shortly: as §1
For test [3], the system named is Mycobacterium tuberculosis. Description: Antimycobacterial activity against Mycobacterium tuberculosis ATCC 25177 at 5 ug after 12 days by disc diffusion assay. Put shortly:
as §1

Structures are written as SMILES.

On to `CN[C@@H]1[C@H](O[C@H]2[C@H](O[C@H]3[C@H](O)[C@@H](O)[C@H](N=C(N)N)[C@@H](O)[C@@H]3N=C(N)N)O[C@@H](C)[C@]2(O)C=O)O[C@@H](CO)[C@H](O)[C@H]1O` [STREPTOMYCIN], for which, in test [1], the zone of inhibition at 10 µg/disc is 40 mm. Moreover, the zone of inhibition at 1 µg/disc in test [2] came out at 0 mm. The zone of inhibition at 5 µg/disc in test [3] came to 30 mm.
